Compound activity deposited in PubChem BioAssay by Sanford-Burnham Center for Chemical Genomics.
APJ antag: antagonists of human apelin receptor APJ, primary screen, CHO-K1 cells, beta-arrestin complementation, luminescence. AID 2521, 2010. inhibition, % at 20 µM. hit rate 0.32% among 330,000. P35414;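 active means inhibition above about 40% at 20 µM, limit read from the data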;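 further: cells challenged with 10 nM apelin-13 agonist together with compound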
Target sequence (P35414 whole entry, looked up): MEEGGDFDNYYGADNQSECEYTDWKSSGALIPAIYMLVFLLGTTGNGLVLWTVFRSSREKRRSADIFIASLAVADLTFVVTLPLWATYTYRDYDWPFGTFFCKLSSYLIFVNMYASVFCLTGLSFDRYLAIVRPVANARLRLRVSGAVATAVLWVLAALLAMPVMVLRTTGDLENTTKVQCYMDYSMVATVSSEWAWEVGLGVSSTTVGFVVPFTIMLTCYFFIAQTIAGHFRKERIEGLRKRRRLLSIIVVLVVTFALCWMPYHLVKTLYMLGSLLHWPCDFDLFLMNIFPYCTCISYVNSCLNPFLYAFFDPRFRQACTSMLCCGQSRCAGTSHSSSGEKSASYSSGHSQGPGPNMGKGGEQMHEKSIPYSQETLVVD
CCR6 antagonist: CCR6 receptor antagonists, primary screen, cell-based, CHO-K1, luminescence, beta-arrestin, uHTS; CHO-K1 CCR6 PathHunter beta-arrestin, CCL20-stimulated; inhibition, % at 20 µM; hit rate 0.49% among 340,000; C-C chemokine receptor type 6 (Homo sapiens), P51684;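 active means compounds whose inhibition of the agonist-driven luminescence signal at 20 µM reaches about 50%, limit read from the data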;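 further: cells stimulated with CCL20 at 14 nM final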
APJ agonist: agonists of human apelin receptor APJ, primary screen, CHO-K1 cells, PathHunter beta-arrestin, luminescence. AID 2520, 2010. P35414. hit rate 0.11% among 330,000. 0% DMSO wells, 100% apelin. activation, % at 20 µM;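 active means activation more than six SD over the plate average, tested at 20 µM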
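assay system = CHO-K1 APJ beta-arrestin complementation cell line | input = cell density 1000 per well | dosing = compound 20 µM once, DMSO 1% | timing = compound 90 min 25 °C, reagent 1 h | measured by = luminescence from split beta-galactosidase complementation, Galacton Star/Emerald II substrate | read-out basis = APJ agonist activity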
CXCR6 block: CXCR6 receptor inhibitors, primary screen, cell-based, beta-arrestin, luminescence, CHO-K1 PathHunter, 1536-well. hit rate 0.36% among 360,000. inhibition, % at 20 µM. C-X-C chemokine receptor type 6 (Homo sapiens), O00574; in the data active means inhibition above about 34%, passing the limit was not always enough;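 further: antagonist mode with CXCL16 agonist at 10 nM final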
EBI2 block: EBI2 receptor antagonists, beta-arrestin recruitment, primary screen, cell-based, luminescence, 7a,25-OHC stimulation, uHTS; 7a,25-OHC stimulated; inhibition, % at 5 µM; AID 651636, 2012; hit rate 0.81% among 360,000; in the data active means inhibition above about 38%;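 further: enzyme fragment complementation signal reports receptor beta-arrestin coupling in cells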
EBI2 antag conf: EBI2 antagonist hit retest, beta-arrestin, confirmation, cell-based, single concentration, luminescence, 7a,25-OHC stimulation; hit rate 29% among 2,400; AID 651997, 2013; 7a,25-OHC antagonism; inhibition, % at 5 µM; shares compounds with EBI2 block;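 active means inhibition of at least 50%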
EBI2 agonist: EBI2 agonist activity of antagonist hits, confirmation, counter-screen for EBI2 antagonist project, cell-based, single concentration, agonist mode, luminescence; shares compounds with EBI2 block; EBI2-expressing cells, 60 min; 0% vehicle, 100% 7α,25-dihydroxycholesterol control; activation, % at 5 µM; 2,400 tested, under 10 active; AID 652000, 2013;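 active means activation of at least 50%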
bGal cs: E. coli beta-galactosidase enzyme inhibition, confirmation, counter-screen for EBI2 antagonist project, biochemical, luminescence, single concentration; shares compounds with EBI2 block; purified beta-galactosidase, luminescent Galacton Star, 15 min; inhibition, % at 5 µM; hit rate 1% among 2,400;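 active means replicate-average signal at least 3 plate SD below neutral wells, shown as high inhibition, flagging enzyme-inhibiting false positives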;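 further: higher means stronger loss of beta-gal luminescence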
Each line names hits and unclear results; the compound was inactive in the other large screens (follow-up assays come after a bar, where shown). Only some compounds are listed: those with a hit (about 1.5% of all), similar ones and a draw of the others.

C=CCC1(CC=C)CCCN1C(=O)C1CCC(=O)N(CCc2ccc(Cl)cc2)C1 (configuration not stated)	EBI2 block 79.4 | EBI2 antag conf inactive | EBI2 agonist inactive | bGal cs inactive
O=C(c1ccc(F)cc1)N1CCN(S(=O)(=O)c2ccc3c(c2)OCCO3)CC1	none (no result: APJ antag, CCR6 antagonist, APJ agonist)
O=C1NC(=O)/C(=C/c2cccc([N+](=O)[O-])c2)N1	none
CCOC(=O)C1CCCN(C2=NC(=O)/C(=C/c3ccc(OC)cc3)S2)C1 (configuration not stated)	EBI2 block 61.1 | EBI2 antag conf inactive | EBI2 agonist inactive | bGal cs inactive
Cc1ccc(C(=O)NN2C(=O)/C(=C/c3cn(C)c4ccccc34)SC2=S)cc1	none (no result: APJ antag, APJ agonist)
Cc1ccc(NCC(=O)N2CCN(S(=O)(=O)c3ccccc3)CC2)cc1F	EBI2 block 87.5 | EBI2 antag conf inactive | EBI2 agonist inactive | bGal cs inactive
CC(=O)OC(C(=O)NC1CCCCC1)c1ccc(Cl)c(Cl)c1 (configuration not stated)	none
CCOc1ccc(C(=O)NC(C(=O)NCC(c2cccs2)N(C)C)C(C)C)cc1 (configuration not stated)	none
C#Cc1ccc([C@H]2C=C(C(=O)N3CCN(Cc4ccc5c(c4)OCO5)CC3)O[C@@H](OCC)[C@@H]2CCCO)cc1	EBI2 block 55.4 | EBI2 antag conf inactive | EBI2 agonist inactive | bGal cs inactive
COc1ccc(-n2nc(C(=O)NCC(=O)NCc3ccc(F)cc3)c3ccccc3c2=O)cc1OC	none
C=CCOc1ccc(/C=C/C(=O)N2CCCN(S(=O)(=O)c3c(C)noc3C)CC2)cc1	EBI2 block 62.8 | EBI2 antag conf inactive | EBI2 agonist inactive | bGal cs inactive
Cc1ccc(NS(=O)(=O)c2ccc(OCC(=O)NCc3ccccn3)cc2)cc1	none
Cc1ccc(C)c(S(=O)(=O)N2CCN(C(=O)CSc3ccccc3)CC2)c1	EBI2 block 57 | EBI2 antag conf 62 | EBI2 agonist inactive | bGal cs inactive
COC(=O)c1ccc2nc(C3CCCCC3)c(CC(C)(C)C)n2c1	none (no result: APJ antag, CCR6 antagonist, APJ agonist)
CC(C)Sc1nc2sc(-c3ccccc3)cc2c(=O)n1N	EBI2 block 50.8 | EBI2 antag conf inactive | EBI2 agonist inactive | bGal cs inactive
COc1cccc(OCC(O)CN2CCN(C(c3ccccc3)c3ccccc3)CC2)c1 (configuration not stated)	EBI2 block 38 | EBI2 antag conf inactive | EBI2 agonist inactive | bGal cs inactive
Cc1nc2ccccc2c(=O)n1-c1cccc(NC(=O)c2cccs2)c1	none
OC[C@@H]1CN(Cc2ccc(Cl)cc2)C[C@H](n2cnc3c(N4CCN(c5ccccc5)CC4)ncnc32)O1	none (no result: APJ antag, CCR6 antagonist, APJ agonist)
Cc1ccc(NC(=S)Nc2ccc3cn[nH]c3c2)cc1C	none
COc1cccc(CN(C)C(=O)c2ccc(S(=O)(=O)Nc3ccccc3C)cc2)c1OC	none (no result: APJ antag, CCR6 antagonist, APJ agonist)
C=CCN1C(=O)NC(c2ccccc2)(C(F)(F)F)S/C1=C(\C#N)c1nnc(N2CCOCC2)n1-c1ccccc1 (configuration not stated)	EBI2 block 52.8 | EBI2 antag conf 52.6 | EBI2 agonist inactive | bGal cs inactive
COc1ccc(-c2cc(C(=O)N3CCN(S(=O)(=O)c4ccccc4)CC3)[nH]n2)cc1	EBI2 block 48.3 | EBI2 antag conf inactive | EBI2 agonist inactive | bGal cs inactive
COc1ccc(NC(=O)c2ccc3c(c2)C(=O)N(Cc2cccnc2)C3=O)cc1	EBI2 block 53.3 | EBI2 antag conf inactive | EBI2 agonist inactive | bGal cs inactive
CCN(CC)S(=O)(=O)c1ccc(C(=O)NCc2ccc(C)cc2)cc1	EBI2 block 63 | EBI2 antag conf 55 | EBI2 agonist inactive | bGal cs inactive
C/C(=N\NS(=O)(=O)c1c(C)cc(C)cc1C)c1ccncc1	none
CCOC(=O)C1=C(O)/C(=C/c2cc(OC)c(OC)c(OC)c2)SC1=Nc1ccc(OC)cc1	EBI2 block 62.3 | EBI2 antag conf 54.7 | EBI2 agonist inactive | bGal cs inactive
COc1cccc(C(C)N(C)Cc2nc(-c3ccoc3)oc2C)c1 (configuration not stated)	none
COc1ccc(C2c3[nH]c4ccccc4c3C[C@H]3C(=O)N(c4ccccc4C(=O)N4CCC[C@H]4C(=O)O)C(=O)N23)cc1 (some centres not stated)	none
CC(=O)n1cc([C@H]2C=C(C(=O)N3CCN(Cc4ccccc4)CC3)O[C@@H](OCc3ccc(CO)cc3)C2)c2ccccc21	EBI2 block 46.8 | EBI2 antag conf inactive | EBI2 agonist inactive | bGal cs inactive
COc1ccc(/C=C/c2ccc3c(Br)ccc(O)c3n2)cc1	none
O=c1[nH]c(CSc2nnc3ccccn23)nc2cc(C(F)(F)F)ccc12	none (no result: CCR6 antagonist, CXCR6 block, EBI2 block)
CCOc1ccc(CC(=O)NCc2cn3c(C)csc3n2)cc1	none
COC(=O)c1sc(S(=O)(=O)Nc2ccc(C)c(C)c2)c(C(=O)OC)c1C	none
COc1ccc(/C=C/C(=O)c2cc3c(cc2N)OCO3)cc1	EBI2 block 63 | EBI2 antag conf inactive | EBI2 agonist inactive | bGal cs inactive
Cn1cc(-c2ccccc2C(N)=O)c(=O)c2cc(Cl)ccc21	none
Cc1ccc(-c2nnc(SCC(=O)NNC(=O)COc3cccc(C)c3)n2C)cc1	EBI2 block 45 | EBI2 antag conf inactive | EBI2 agonist inactive | bGal cs inactive
COc1ccc(NC(=O)c2csc(Cc3ccccc3)n2)cc1	EBI2 block 40.2 | EBI2 antag conf inactive | EBI2 agonist inactive | bGal cs inactive
Cc1ccc(OCC(=O)N2CCN(C(=O)c3ccc([N+](=O)[O-])cc3)CC2)cc1	EBI2 block 83 | EBI2 antag conf 58 | EBI2 agonist inactive | bGal cs inactive
COc1cccc(CN2CC(C(=O)NC3CCC(O)CC3)CCC2=O)c1 (configuration not stated)	none
Cc1cccc(Oc2ncc(-c3ccc(Cl)cc3)cn2)c1C	EBI2 block 51.9 | EBI2 antag conf inactive | EBI2 agonist inactive | bGal cs inactive
CC(C)(C)c1nnc(N/N=C/c2ccc(Br)cc2)n(N)c1=O	EBI2 block 92.5 | EBI2 antag conf 80.0 | EBI2 agonist inactive | bGal cs inactive
